Reference: ChEMBL document CHEMBL4680287, “Ibrexafungerp: An orally active β-1,3-glucan synthesis inhibitor” (Bioorg Med Chem Lett, 2021)
Values after ≈ are worked out from the molar mass of the structure shown.

How the values were obtained:
[1] = Clearance in mouse; type: ADME, organism-based; conditions: in vivo
[2] = Dose normalized AUC in po dosed mouse; type: ADME, organism-based; conditions: in vivo
[3] = tested on: Candida albicans; test: Antifungal activity against Candida albicans MY1055 assessed as fungal growth inhibition in presence of 50% mouse serum; type: functional; conditions: read-out: MIC100
In short: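 Broth microdilution per CLSI protocols in RPMI medium. Read-out is the MIC, the lowest concentration completely inhibiting fungal growth. Run without serum and with added serum.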

[4] = tested on: Candida albicans; test: Antifungal activity against Candida albicans MY1055 infected in DBA/2 mouse model of disseminated candidiasis assessed as reduction in fungal burden in kidney by measuring log change in colony forming units at 6.25 mg/kg, po bid for 7 days by TOKA; type: functional; conditions: time 7 day
In short: (§1)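 Murine disseminated candidiasis model (TOKA) in mice challenged with C. albicans MY1055 at 2.44 x 10^4 CFU/mouse. Dosed PO, or IP where stated. Kidneys collected aseptically 7 days after challenge and CFUs/g counted. Change in log CFU/g is relative to sham-treated controls; significance by two-tailed t test. Clearance is the percentage of kidneys below the detection limit.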

[5] = tested on: Aspergillus fumigatus; test: Antifungal activity against Aspergillus fumigatus MF5668 infected in DBA/2N mouse assessed as mean survival time at 6.25 mg/kg, ip bid administered for 7 days starting from 15 to 30 mins post infection and measured up to 21 days; type: functional; conditions: time 7 day
In short: (§2)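 DBA/2N mice were challenged IV with A. fumigatus MF5668 at 6.7 x 10^5 CFU/mouse, then dosed IP twice daily for 7 days. Survival was followed over a 21-day model, and mean survival time in days was recorded per dose group. A sham-treated control group was run alongside.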

[6] = tested on: Aspergillus fumigatus; test: Antifungal activity against Aspergillus fumigatus MF5668 infected in DBA/2N mouse assessed as mean survival time at 3.125 mg/kg, ip bid administered for 7 days starting from 15 to 30 mins post infection and measured up to 21 days; type: functional; conditions: time 7 day; in short: as §2
[7] = tested on: Aspergillus fumigatus; test: Antifungal activity against Aspergillus fumigatus MF5668 infected in DBA/2N mouse assessed as mean survival time at 12.5 mg/kg, ip bid administered for 7 days starting from 15 to 30 mins post infection and measured up to 21 days; type: functional; conditions: time 7 day; in short: as §2
[8] = tested on: Pichia kudriavzevii; test: Antifungal activity against Candida krusei ATCC 6258 assessed as fungal growth inhibition; type: functional; conditions: read-out: MIC100
[9] = tested on: Aspergillus fumigatus; test: Antifungal activity against Aspergillus fumigatus MF5668 infected in DBA/2N mouse assessed as mouse survival at 12.5 mg/kg, ip bid administered for 7 days starting from 15 to 30 mins post infection and measured up to 21 days relative to control; type: functional; conditions: 168 h, time 7 day
In short: (§3)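 DBA/2N mice were infected IV with A. fumigatus MF5668 (6.7 x 10^5 CFU/mouse) and treated IP bid for 7 days. Percent survival per dose group was scored at the end of the 21-day survival model and compared with the sham-treated control group.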

[10] = tested on: Aspergillus fumigatus; test: Antifungal activity against Aspergillus fumigatus MF5668 infected in DBA/2N mouse assessed as mouse survival at 1.56 mg/kg, ip bid administered for 7 days starting from 15 to 30 mins post infection and measured up to 21 days relative to control; type: functional; conditions: 168 h, time 7 day; in short: as §3
[11] = tested on: Nakaseomyces glabratus; test: Antifungal activity against Candida glabrata MY1381 assessed as reduction in fungal growth; type: functional
[12] = Oral bioavailability in rat; type: ADME, organism-based; conditions: in vivo
In short: (§4)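 Oral bioavailability calculated as oral AUC normalized to the IV dose, divided by the IV AUC.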

[13] = Half life in mouse; type: ADME, organism-based; conditions: in vivo
[14] = tested on: Candida albicans; test: Antifungal activity against Candida albicans MY1055 infected in ip dosed DBA/2 mouse model of disseminated candidiasis assessed as reduction in fungal burden in kidney administered bid for 7 days by TOKA; type: functional; conditions: 168 h, time 7 day; in short: as §1
[15] = tested on: Candida albicans; test: Antifungal activity against Candida albicans MY1055 infected in DBA/2 mouse model of disseminated candidiasis assessed as reduction in fungal burden in kidney by measuring log change in colony forming units at 25 mg/kg, po bid for 7 days by TOKA; type: functional; conditions: time 7 day; in short: as §1
[16] = Inhibition of beta-1,3-glucan synthase in Candida albicans MY1055 microsomal membrane assessed as inhibition of TCA-insoluble material formation using UDP-[3H]-glucose as substrate incubated for 2 hrs in presence of GTP by radioactivity-based assay; type: microsomes, Microsome
In short: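 GS IC50 measured using Candida albicans MY1055 microsomal membrane fragments as the enzyme source.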

[17] = tested on: Candida tropicalis; test: Antifungal activity against Candida tropicalis MY1012 assessed as reduction in fungal growth; type: functional
[18] = tested on: Aspergillus fumigatus; test: Antifungal activity against Aspergillus fumigatus MF5668 infected in DBA/2N mouse assessed as mean survival time at 1.56 mg/kg, ip bid administered for 7 days starting from 15 to 30 mins post infection and measured up to 21 days; type: functional; conditions: time 7 day; in short: as §2
[19] = Clearance in rhesus monkey; type: ADME, Macaca mulatta; conditions: in vivo
[20] = Dose normalized AUC in po rhesus monkey; type: ADME, organism-based, Macaca mulatta; conditions: in vivo
[21] = Oral bioavailability in mouse; type: ADME, organism-based; conditions: in vivo; in short: as §4
[22] = tested on: Candida albicans; test: Antifungal activity against Candida albicans MY1055 infected in DBA/2 mouse model of disseminated candidiasis assessed as reduction in fungal burden in kidney by measuring log change in colony forming units at 12.5 mg/kg, ip bid for 7 days by TOKA; type: functional; conditions: time 7 day; in short: as §1
[23] = Half life in rat; type: ADME; conditions: in vivo
[24] = Clearance in dog; type: ADME, Canis lupus familiaris; conditions: in vivo

CC(C)[C@@H](C)[C@@]1(C)CC[C@]2(C)[C@H]3CC[C@@H]4[C@@]5(COC[C@@]4(C)[C@@H](OC[C@](C)(N)C(C)(C)C)[C@H](n4ncnc4-c4ccncc4)C5)C3=CC[C@@]2(C)[C@@H]1C(=O)O [IBREXAFUNGERP]
clearance [1]: 14 mL/min/kg | AUC/dose [2]: 0.59 µM·kg·h/mg | MIC [3]: 0.5 µg/mL | Activity [4]: -2.2 deltalog10CFU | MST [5]: 19.2 days | MST [6]: 12.2 days | MST [7]: 19.4 days | MIC [8]: 4 µg/mL (≈ 5.48 µM) | survival at 12.5 mg/kg [9]: 90% | survival at 1.56 mg/kg [10]: 0% | MIC50 [11]: 1 µg/mL (≈ 1.37 µM) | bioavailability [12]: 23% | half-life [13]: 4.4 h | ED99 [14]: 0.84 mg/kg | Activity [15]: -4.6 deltalog10CFU | IC50 [16]: 0.001 µg/mL | MIC50 [17]: 1 µg/mL (≈ 1.37 µM) | MST [18]: 5.1 days | clearance [19]: 11 mL/min/kg | AUC/dose [20]: 0.33 µM·kg·h/mg | bioavailability [21]: 34% | Activity [22]: -3.99 deltalog10CFU | half-life [23]: 8.3 h | clearance [24]: 4 mL/min/kg
